From ChEMBL document CHEMBL1151801, “Synthesis of new indeno[1,2-e]pyrimido[4,5-b][1,4]diazepine-5,11-diones as potential antitumor agents” (2008)
The source made the active and inactive calls.

Legend:
CAKI-1 = assay: Antitumor activity against human Caki1 cells after 48 hrs by SRB assay; type: functional; settings: CAKI-1, 48 h
Method in brief: (§1)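 NCI in vitro human tumor cell line screen. Cells were exposed continuously to compound for 48 h at five concentration levels (100, 10, 1.0, 0.1 and 0.01). Growth was estimated by sulforhodamine B protein staining. GI50 is the concentration giving a 50% reduction in net protein increase relative to control cells over the incubation.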

A498 = assay: Antitumor activity against human A498 cells after 48 hrs by SRB assay; type: functional; settings: A498, 48 h; method in brief: as §1
786-0 = assay: Antitumor activity against human 786-0 cells after 48 hrs by SRB assay; type: functional; settings: 786-0, 48 h; method in brief: as §1
SK-OV-3 = assay: Antitumor activity against human SKOV3 cells after 48 hrs by SRB assay; type: functional; settings: SK-OV-3, 48 h; method in brief: as §1
OVCAR-8 = assay: Antitumor activity against human OVCAR8 cells after 48 hrs by SRB assay; type: functional; settings: OVCAR-8, 48 h; method in brief: as §1
OVCAR-3 = assay: Antitumor activity against human OVCAR-3 cells after 48 hrs by SRB assay; type: functional; settings: OVCAR-3, 48 h; method in brief: as §1
IGROV-1 = assay: Antitumor activity against human IGROV1 cells after 48 hrs by SRB assay; type: functional; settings: IGROV-1, 48 h; method in brief: as §1
U-251 = assay: Antitumor activity against human U251 cells after 48 hrs by SRB assay; type: functional; settings: U-251, 48 h
Method in brief: (§2)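 NCI in vitro human tumor cell line screen. Continuous 48 h drug exposure at five concentrations (100, 10, 1.0, 0.1 and 0.01 µM). Cell growth estimated by sulforhodamine B protein staining. GI50 defined as the concentration giving 50% reduction in net protein increase versus control cells over the incubation.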

SNB-75 = assay: Antitumor activity against human SNB75 cells after 48 hrs by SRB assay; type: functional; settings: SNB-75, 48 h; method in brief: as §1
SF-539 = assay: Antitumor activity against human SF539 cells after 48 hrs by SRB assay; type: functional; settings: SF-539, 48 h; method in brief: as §1
ACHN = assay: Antitumor activity against human ACHN cells after 48 hrs by SRB assay; type: functional; method in brief: as §1
SF-268 = assay: Antitumor activity against human SF268 cells after 48 hrs by SRB assay; type: functional; settings: SF-268, 48 h; method in brief: as §1
SW-620 = assay: Antitumor activity against human SW620 cells after 48 hrs by SRB assay; type: functional; settings: SW-620, 48 h; method in brief: as §2
KM12 = assay: Antitumor activity against human KM12 cells after 48 hrs by SRB assay; type: functional; settings: KM12, 48 h; method in brief: as §1
HCT-15 = assay: Antitumor activity against human HCT15 cells after 48 hrs by SRB assay; type: functional; settings: HCT-15, 48 h; method in brief: as §1
HCC 2998 = assay: Antitumor activity against human HCC2998 cells after 48 hrs by SRB assay; type: functional; settings: HCC 2998, 48 h; method in brief: as §1
COLO 205 = assay: Antitumor activity against human COLO205 cells after 48 hrs by SRB assay; type: functional; settings: COLO 205, 48 h; method in brief: as §1
NCI-H522 = assay: Antitumor activity against human NCI-H522 cells after 48 hrs by SRB assay; type: functional; settings: NCI-H522, 48 h; method in brief: as §1
NCI-H460 = assay: Antitumor activity against human NCI-H460 cells after 48 hrs by SRB assay; type: functional; settings: NCI-H460, 48 h; method in brief: as §1
NCI-H322M = assay: Antitumor activity against human NCI-H322M cells after 48 hrs by SRB assay; type: functional; method in brief: as §1
NCI-H23 = assay: Antitumor activity against human NCI-H23 cells after 48 hrs by SRB assay; type: functional; settings: NCI-H23, 48 h; method in brief: as §1
NCI-H226 = assay: Antitumor activity against human NCI-H226 cells after 48 hrs by SRB assay; type: functional; settings: NCI-H226, 48 h; method in brief: as §1
HOP-62 = assay: Antitumor activity against human HOP62 cells after 48 hrs by SRB assay; type: functional; settings: HOP-62, 48 h; method in brief: as §1
EKVX = assay: Antitumor activity against human EKVX cells after 48 hrs by SRB assay; type: functional; method in brief: as §1
A549 = assay: Antitumor activity against human A549 cells after 48 hrs by SRB assay; type: functional; settings: A549, 48 h; method in brief: as §1
SR = assay: Antitumor activity against human SR cells after 48 hrs by SRB assay; type: functional; method in brief: as §1
[1] = Antitumor activity against human […] cells after 48 hrs by SRB assay; type: functional; method in brief: as §1
MOLT-4 = assay: Antitumor activity against human MOLT4 cells after 48 hrs by SRB assay; type: functional; settings: MOLT-4, 48 h; method in brief: as §1
K562 = assay: Antitumor activity against human K562 cells after 48 hrs by SRB assay; type: functional; settings: K562, 48 h; method in brief: as §1
HL-60(TB) = assay: Antitumor activity against human HL-60(TB) cells after 48 hrs by SRB assay; type: functional; settings: HL-60, 48 h; method in brief: as §1
CCRF-CEM = assay: Antitumor activity against human CCRF-CEM cells after 48 hrs by SRB assay; type: functional; method in brief: as §1
NCI60 = assay: Antitumor activity against human NCI60 cells at 1 uM; type: functional, cell-based
UO-31 = assay: Antitumor activity against human UO31 cells after 48 hrs by SRB assay; type: functional; settings: UO-31, 48 h; method in brief: as §2
PC-3 = assay: Antitumor activity against human PC3 cells after 48 hrs by SRB assay; type: functional; settings: PC-3, 48 h; method in brief: as §1
DU-145 = assay: Antitumor activity against human DU145 cells after 48 hrs by SRB assay; type: functional; settings: DU-145, 48 h; method in brief: as §1
MCF7 = assay: Antitumor activity against human MCF7 cells after 48 hrs by SRB assay; type: functional; settings: MCF7, 48 h; method in brief: as §1
NCI/ADR-RES = assay: Antitumor activity against human NCI/ADR-RES cells after 48 hrs by SRB assay; type: functional; method in brief: as §1
[2] = Antitumor activity against human Hs 578T cells after 48 hrs by SRB assay; type: functional; method in brief: as §1
BT-549 = assay: Antitumor activity against human BT549 cells after 48 hrs by SRB assay; type: functional; settings: BT-549, 48 h; method in brief: as §1
[3] = read-out: LC50 (the source's name)

CSc1nc2c(c(=O)[nH]1)NC1=C(C(=O)c3ccccc31)C(c1ccc(F)cc1)N2 (configuration not stated)
GI50 (CAKI-1): 3.3 µM
LC50 (CAKI-1): > 100 µM
GI50 (A498): 4.88 µM
LC50 (A498): 57.7 µM
GI50 (786-0): 12.4 µM
CC50 (786-0; [3]): 60.4 µM
GI50 (SK-OV-3): 14.1 µM
LC50 (concentration killing 50% of cells) (SK-OV-3): > 100 µM
GI50 (OVCAR-8): 13.1 µM
LC50 (concentration causing 50% net cell kill) (OVCAR-8): 95.2 µM
GI50 (OVCAR-3): 3.38 µM
CC50 (OVCAR-3; [3]): 61.8 µM
GI50 (IGROV-1): 11.3 µM
CC50 (IGROV-1; [3]): > 100 µM
GI50 (U-251): 5.43 µM
CC50 (U-251; [3]): 48.6 µM
GI50 (SNB-75): 1.46 µM
LC50 (SNB-75): > 100 µM
GI50 (SF-539): 8.9 µM
LC50 (concentration killing 50% of cells) (SF-539): 92 µM
GI50 (ACHN): 11.6 µM
CC50 (ACHN; [3]): > 100 µM
GI50 (SF-268): 12.7 µM
CC50 (SF-268; [3]): > 100 µM
GI50 (SW-620): 4.48 µM
LC50 (SW-620): > 100 µM
GI50 (KM12): 3.77 µM
CC50 (KM12; [3]): 39.5 µM
GI50 (HCT-15): 4.57 µM
LC50 (concentration killing 50% of starting cells) (HCT-15): > 100 µM
GI50 (HCC 2998): 12.2 µM
CC50 (HCC 2998; [3]): 76.1 µM
GI50 (COLO 205): 13 µM
CC50 (COLO 205; [3]): > 100 µM
GI50 (NCI-H522): 3.17 µM
CC50 (NCI-H522; [3]): > 100 µM
GI50 (NCI-H460): 5.1 µM
CC50 (NCI-H460; [3]): > 100 µM
GI50 (NCI-H322M): 13.9 µM
CC50 (NCI-H322M; [3]): > 100 µM
GI50 (NCI-H23): 13.5 µM
LC50 (NCI-H23): > 100 µM
GI50 (NCI-H226): 15.3 µM
LC50 (NCI-H226): > 100 µM
GI50 (HOP-62): 11.9 µM
CC50 (HOP-62; [3]): 95.6 µM
GI50 (EKVX): 18.2 µM
CC50 (EKVX; [3]): > 100 µM
GI50 (A549): 12.6 µM
CC50 (A549; [3]): > 100 µM
GI50 (SR): 6.31 µM
LC50 (concentration killing 50% of cells) (SR): > 100 µM
GI50 [1]: 4.2 µM
LC50 [1]: > 100 µM
GI50 (MOLT-4): 19.5 µM
LC50 (MOLT-4): > 100 µM
GI50 (K562): 4.05 µM
LC50 (K562): > 100 µM
GI50 (HL-60(TB)): 6.54 µM
LC50 (HL-60(TB)): > 100 µM
GI50 (CCRF-CEM): 8.16 µM
CC50 (CCRF-CEM; [3]): > 100 µM
Activity (NCI60): Active
GI50 (UO-31): 16.3 µM
CC50 (UO-31; [3]): > 100 µM
GI50 (PC-3): 7.72 µM
CC50 (PC-3; [3]): > 100 µM
GI50 (DU-145): 16.2 µM
CC50 (DU-145; [3]): > 100 µM
GI50 (MCF7): 5.18 µM
LC50 (concentration causing 50% net cell kill) (MCF7): > 100 µM
GI50 (NCI/ADR-RES): 6.42 µM
LC50 (NCI/ADR-RES): > 100 µM
GI50 [2]: 5.85 µM
CC50 [2, 3]: > 100 µM
GI50 (BT-549): 8.5 µM
CC50 (BT-549; [3]): > 100 µM
